Data as given in ChEMBL document CHEMBL4390654, “Microwave-assisted solid-phase synthesis of antisense acpP peptide nucleic acid-peptide conjugates active against colistin- and tigecycline-resistant E. coli and K. pneumoniae” (Eur J Med Chem, 2019).

Assays:
[1] = test system: Escherichia coli; test: Antibacterial activity against NDM-1 producing multi-drug resistant Escherichia coli NMI 3371/16 ST101 assessed as reduction in microbial growth incubated for 20 hrs; assay type: functional; settings: NMI 3371/16 ST101, 20 h
Method in brief: (§1)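 Broth microdilution MIC (modified Hancock protocol) in non-binding polystyrene plates. Inoculum ~2 × 10^5 CFU/mL in Mueller-Hinton broth with Mg²⁺ and Ca²⁺ at 4 mg/L each. Compounds dissolved in water, diluted in 0.01% acetic acid/0.2% BSA (final), added as 10× stocks. Covered plates incubated 20 h at 35 °C (± 2 °C) with 220 rpm circular shaking before MIC read.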

[2] = Ratio of MIC for Escherichia coli lacking functional SbmA to MIC for Escherichia coli ATCC 25922
[3] = test system: Klebsiella pneumoniae; test: Antibacterial activity against Klebsiella pneumoniae ATCC 13883 assessed as reduction in microbial growth incubated for 20 hrs; assay type: functional; settings: ATCC 13883, 20 h
Method in brief: (§2)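 Broth microdilution MIC after a modified Hancock protocol for cationic peptides, in non-binding polystyrene plates. Inoculum ~2 × 10^5 CFU/mL in Mueller-Hinton broth with Mg²⁺ and Ca²⁺ at 4 mg/L each. Compounds dissolved in water, diluted in 0.01% acetic acid, 0.2% BSA (final), added as 10× aliquots. Covered plates incubated 20 h at 35 °C (± 2 °C) with shaking at 220 rpm. MIC read as lowest inhibiting concentration.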

[4] = test system: Acinetobacter baumannii; test: Antibacterial activity against Acinetobacter baumannii NMI 3658/17 assessed as reduction in microbial growth incubated 20 hrs; assay type: functional; settings: NMI 3658/17, 20 h; method in brief: as §2
[5] = test system: Staphylococcus aureus; test: Antibacterial activity against Staphylococcus aureus ATCC 29213 assessed as reduction in microbial growth incubated for 20 hrs; assay type: functional; settings: ATCC 29213, 20 h; method in brief: as §2
[6] = test system: Escherichia coli; test: Antibacterial activity against multi-drug resistant Escherichia coli NMI 3898/15 assessed as reduction in microbial growth incubated for 20 hrs; assay type: functional; settings: NMI 3898/15, 20 h; method in brief: as §1
[7] = test system: Pseudomonas aeruginosa; test: Antibacterial activity against Pseudomonas aeruginosa ATCC 27853 assessed as reduction in microbial growth incubated for 20 hrs; assay type: functional; settings: ATCC 27853, 20 h; method in brief: as §2
[8] = test system: Klebsiella pneumoniae; test: Antibacterial activity against multi-drug resistant Klebsiella pneumoniae NMI 3081/09 assessed as reduction in microbial growth incubated for 20 hrs; assay type: functional; settings: NMI 3081/09, 20 h; method in brief: as §1
[9] = test system: Acinetobacter baumannii; test: Antibacterial activity against Acinetobacter baumannii ATCC 19606 assessed as reduction in microbial growth incubated for 20 hrs; assay type: functional; settings: ATCC 19606 = CIP 70.34 = JCM 6841, 20 h; method in brief: as §2
[10] = test system: Escherichia coli; test: Antibacterial activity against Escherichia coli ATCC 25922 assessed as reduction in microbial growth incubated for 20 hrs; assay type: functional; settings: ATCC 25922, 20 h; method in brief: as §1
[11] = test system: Escherichia coli; test: Antibacterial activity against NDM-1 producing multi-drug resistant Escherichia coli NMI 5428/11 ST410 assessed as reduction in microbial growth incubated for 20 hrs; assay type: functional; settings: NMI 5428/11 ST410, 20 h; method in brief: as §1
[12] = Ratio of MIC for Escherichia coli ATCC 25922 to MIC against Escherichia coli NMI 3898/15; assay type: functional
[13] = test system: Escherichia coli; test: Antibacterial activity against multi-drug resistant Escherichia coli NMI 3548/14 assessed as reduction in microbial growth incubated for 20 hrs; assay type: functional; settings: NMI 3548/14, 20 h; method in brief: as §1
[14] = Hemolytic activity against RBC (unknown origin) at 100 uM; assay type: ADME, cell-based, Erythrocyte; settings: red blood cells (erythrocytes); read-out: Activity
[15] = test system: Escherichia coli; test: Antibacterial activity against NDM-5 producing multi-drug resistant Escherichia coli NMI 636/15 ST405 assessed as reduction in microbial growth incubated for 20 hrs; assay type: functional; settings: NMI 636/15 ST405, 20 h; method in brief: as §1
[16] = test system: Klebsiella pneumoniae; test: Antibacterial activity against multi-drug resistant Klebsiella pneumoniae NMI 2697/14 assessed as reduction in microbial growth incubated for 20 hrs; assay type: functional; settings: NMI 2697/14, 20 h; method in brief: as §1
[17] = test system: Pseudomonas aeruginosa; test: Antibacterial activity against multi-drug resistant Pseudomonas aeruginosa NMI 506/17 assessed as reduction in microbial growth incubated for 20 hrs; assay type: functional; settings: NMI 506/17, 20 h; method in brief: as §1
[18] = test system: Pseudomonas aeruginosa; test: Antibacterial activity against Pseudomonas aeruginosa PAO1 assessed as reduction in microbial growth incubated for 20 hrs; assay type: functional; settings: PAO1, 20 h; method in brief: as §2
[19] = test system: Escherichia coli; test: Antibacterial activity against Escherichia coli lacking a functional SbmA assessed as reduction in microbial growth incubated for 20 hrs; method in brief: as §2
[20] = Ratio of MIC for Escherichia coli ATCC 25922 to MIC for Klebsiella pneumoniae ATCC 13883; assay type: functional

`CC[C@H](C)[C@H](NC(=O)[C@@H]1CCCN1C(=O)[C@H](CCCNC(=N)N)NC(=O)[C@@H]1CCCN1C(=O)[C@H](Cc1cnc[nH]1)NC(=O)[C@H](CO)NC(=O)[C@@H](NC(=O)[C@@H]1CCCN1C(=O)[C@H](CCCNC(=N)N)NC(=O)[C@@H]1CCCN1C(=O)[C@H](CO)NC(=O)[C@H](Cc1ccc(O)cc1)NC(=O)[C@@H]1CCCN1C(=O)[C@H](CCCNC(=N)N)NC(=O)[C@@H]1CCCN1C(=O)[C@H](CCCNC(=N)N)NC(=O)CCCCCNC(=O)[C@@H](N)CCCNC(=N)N)[C@@H](C)O)C(=O)N[C@@H](CCCNC(=N)N)C(=O)N[C@H](C(=O)N[C@@H](CS)C(=O)N[C@H](C(=O)N[C@@H](CS)C(=O)N[C@@H](C)C(=O)N[C@H](C(=O)N[C@@H](C)C(=O)N[C@@H](CS)C(=O)N[C@H](C(=O)N[C@@H](CS)C(=O)N[C@H](C(N)=O)[C@@H](C)O)[C@@H](C)O)[C@@H](C)O)[C@@H](C)O)C(C)C` gave an MIC [1] of 0.5 µg/mL, a Ratio [2] of over 16 and an MIC [3] of 2 to 4 µg/mL. The MIC [4] was 32 µg/mL, the MIC [5] was over 64 µg/mL and the MIC [6] was 4 µg/mL. It also gave an MIC [7] of over 64 µg/mL, an MIC [8] of 8 µg/mL and an MIC [9] of 64 µg/mL. It also gave an MIC [10] of 4 µg/mL, an MIC [11] of 1 µg/mL and a Ratio [12] of 2 to 8. For the same compound, the MIC [13] was 1 to 2 µg/mL, the hemolysis at 100 µM [14] was under 1% and the MIC [15] was 1 µg/mL. The MIC [16] was 32 µg/mL, the MIC [17] was over 64 µg/mL and the MIC [18] was over 64 µg/mL. It also gave an MIC [19] of over 64 µg/mL.
With `CC[C@@H](C)[C@@H](NC(=O)[C@@H](CCCCN)NC(=O)[C@@H]([C@H](C)CC)N(C(=O)[C@@H](CCCNC(=N)N)NC(=O)CCCCCNC(=O)[C@H](N)CCCNC(=N)N)C(=O)[C@@H](CCCNC(=N)N)NC(=O)CCCCCNC(=O)[C@H](N)CCCNC(=N)N)C(=O)N[C@H](CC(C)C)C(=O)N[C@H](Cc1ccccc1)C(=O)N[C@H](CCC(N)=O)C(=O)N[C@H](CC(N)=O)C(=O)N[C@H](CCCNC(=N)N)C(=O)N[C@H](CCCNC(=N)N)C(=O)N[C@H](CCSC)C(=O)N[C@H](CCCCN)C(=O)N[C@H](Cc1c[nH]c2ccccc12)C(=O)N[C@H](CCCCN)C(=O)N[C@H](CCCCN)C(N)=O` the MIC [1] was 2 µg/mL, the MIC [3] was 4 µg/mL and the MIC [4] was 2 µg/mL. For the same compound, the MIC [5] was 2 to 4 µg/mL, the MIC [6] was 2 µg/mL and the MIC [7] was 2 µg/mL. The MIC [8] was 16 µg/mL, the MIC [9] was 2 µg/mL and the MIC [10] was 2 to 4 µg/mL. It also gave an MIC [11] of 1 to 2 µg/mL, an MIC [13] of 1 µg/mL and a hemolysis at 100 µM [14] of under 1%. For the same compound, the MIC [15] was 2 µg/mL, the MIC [16] was 16 µg/mL and the MIC [17] was 4 µg/mL. The MIC [18] was 1 µg/mL and the MIC [19] was 2 µg/mL.
In the case of `CC[C@H](C)[C@H](NC(=O)[C@@H]1CCCN1C(=O)[C@H](CCCNC(=N)N)NC(=O)[C@@H]1CCCN1C(=O)[C@H](Cc1cnc[nH]1)NC(=O)[C@H](CO)NC(=O)[C@@H](NC(=O)[C@@H]1CCCN1C(=O)[C@H](CCCNC(=N)N)NC(=O)[C@@H]1CCCN1C(=O)[C@H](CO)NC(=O)[C@H](Cc1ccc(O)cc1)NC(=O)[C@@H]1CCCN1C(=O)[C@H](CCCNC(=N)N)NC(=O)[C@@H]1CCCN1C(=O)[C@H](CCCNC(=N)N)NC(=O)CCCCCNC(=O)[C@@H](N)CCCNC(=N)N)[C@@H](C)O)C(=O)N[C@@H](CCCNC(=N)N)C(=O)N[C@H](C(=O)N[C@@H](CSC1CC(=O)N(CCC(=O)NCCOCCOC(=O)N[C@@H](CS)C(=O)N[C@H](C(=O)N[C@@H](CS)C(=O)N[C@@H](C)C(=O)N[C@H](C(=O)N[C@@H](C)C(=O)N[C@@H](CS)C(=O)N[C@H](C(=O)N[C@@H](CS)C(=O)N[C@H](C(N)=O)[C@@H](C)O)[C@@H](C)O)[C@@H](C)O)[C@@H](C)O)C1=O)C(N)=O)C(C)C` (some centres undefined), the MIC [3] is reported as 4 to 8 µg/mL, the MIC [5] is reported as over 64 µg/mL and the MIC [6] is reported as 8 to 32 µg/mL. For the same compound, the MIC [8] was 64 µg/mL, the MIC [9] was over 64 µg/mL and the MIC [10] was 16 µg/mL. The Ratio [20] was 2 to 4, the Ratio [12] was 2 to 8 and the MIC [13] was 2 to 8 µg/mL. It also gave a hemolysis at 100 µM [14] of under 1%, an MIC [16] of 32 to 64 µg/mL and an MIC [18] of over 64 µg/mL. The MIC [19] was over 64 µg/mL.
